Data taken from ChEMBL document CHEMBL4351018, “Novel phenanthridin-6(5H)-one derivatives as potent and selective BET bromodomain inhibitors: Rational design, synthesis and biological evaluation” (Eur J Med Chem, 2019).

Tests used:
[1] = target: T1, Bromodomain-containing protein 4 (Homo sapiens, UniProt O60885); test: Binding affinity to recombinant human His-tagged BRD4 bromodomain 1 expressed in […] insect cells using biotinylated H4(1 to 21)K5/8/12/16Ac peptide as substrate at 20 uM preincubated for 30 mins followed by substrate addition and measured after 30 mins by Alpha screen assay relative to control
PANC-1 = test: Antiproliferative activity against human PANC1 cells incubated for 48 hrs by MTT assay; type: functional, cell-based; conditions: PANC-1, 48 h
In short: (§1)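 Cells kept in DMEM or RPMI 1640 with 10% FBS at 37 °C, 5% CO2. MTT added for 4 h at 37 °C, formazan dissolved in DMSO, OD read at 570 nm. Survival % taken relative to blank and control wells. Triplicate runs; IC50 from curve fit.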

A549 [2] = test: Induction of apoptosis in human A549 cells assessed as necrotic cells at 5.0 uM incubated for 48 hrs by annexin V-FITC/PI double staining based flow cytometric analysis (reference value: 0%); type: functional
[3] = target: Bromodomain testis-specific protein (Homo sapiens) (UniProt Q58F21); test: Binding affinity to BRDT bromodomain 2 (unknown origin) at 20 uM by Alpha screen assay relative to control
[4] = Metabolic stability in human liver microsomes assessed as half life at 1 uM measured for 0.025 to 2 hrs in presence of betaNADPH by LC-MS/MS analysis; type: ADME, Microsome
In short: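 1 μM compound incubated at 37 °C with human liver microsomes (0.5 mg/mL), 1.7 mM β-NADPH and 3.3 mM MgCl2 in 0.1 M phosphate buffer pH 7.4, with DMSO below 0.1%. Remaining parent measured by LC-MS/MS; half-life from concentration-time regression.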

[5] = target: Bromodomain-containing protein 3 (Homo sapiens) (UniProt Q15059); test: Binding affinity to BRD3 bromodomain 2 (unknown origin) at 20 uM by Alpha screen assay relative to control
Chain of Bromodomain-containing protein 3 (Homo sapiens) (Q15059 2-726 limits assumed): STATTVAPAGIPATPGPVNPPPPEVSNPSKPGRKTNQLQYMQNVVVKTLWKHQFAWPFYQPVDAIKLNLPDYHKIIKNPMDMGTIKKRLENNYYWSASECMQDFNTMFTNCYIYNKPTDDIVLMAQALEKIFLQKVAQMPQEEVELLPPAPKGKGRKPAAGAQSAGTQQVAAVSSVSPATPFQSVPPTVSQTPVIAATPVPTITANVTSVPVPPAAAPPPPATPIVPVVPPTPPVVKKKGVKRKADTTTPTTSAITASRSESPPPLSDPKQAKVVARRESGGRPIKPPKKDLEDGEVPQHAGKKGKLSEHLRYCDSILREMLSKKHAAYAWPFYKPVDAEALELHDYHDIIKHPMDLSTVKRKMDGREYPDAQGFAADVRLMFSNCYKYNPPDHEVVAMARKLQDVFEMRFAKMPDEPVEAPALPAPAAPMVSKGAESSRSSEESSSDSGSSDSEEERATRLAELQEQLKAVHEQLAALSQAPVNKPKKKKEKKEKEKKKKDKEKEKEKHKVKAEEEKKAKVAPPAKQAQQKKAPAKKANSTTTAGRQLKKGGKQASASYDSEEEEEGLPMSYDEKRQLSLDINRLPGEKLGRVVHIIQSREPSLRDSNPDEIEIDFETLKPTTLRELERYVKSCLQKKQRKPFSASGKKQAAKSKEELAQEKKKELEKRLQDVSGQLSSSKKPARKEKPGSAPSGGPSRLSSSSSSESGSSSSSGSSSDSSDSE

[6] = target: Bromodomain testis-specific protein (Homo sapiens) (UniProt Q58F21); test: Binding affinity to BRDT bromodomain 1 (unknown origin) at 20 uM by Alpha screen assay relative to control
A549 [7] = test: Induction of apoptosis in human A549 cells assessed as early apoptotic cells at 0.3 uM incubated for 48 hrs by annexin V-FITC/PI double staining based flow cytometric analysis (reference value: 1.76%); type: functional
[8] = target: T1, Bromodomain-containing protein 4; test: Inhibition of recombinant human His-tagged BRD4 bromodomain 1/2 (2 to 1362 residues) expressed in […] insect cells using biotinylated H4(1 to 21)K5/8/12/16Ac peptide as substrate preincubated for 30 mins followed by substrate addition and measured after 30 mins by Alpha screen assay
[9] = Cmax in Sprague-Dawley rat at 2.5 mg/kg, iv measured for 0.083 to 24 hrs by LC-MS/MS analysis; type: ADME, organism-based; design: dose 2.5 mg/kg, route intravenous; conditions: in vivo
A549 [10] = test: Induction of apoptosis in human A549 cells assessed as necrotic cells at 0.3 uM incubated for 48 hrs by annexin V-FITC/PI double staining based flow cytometric analysis (reference value: 0%); type: functional
[11] = Volume of distribution at steady state in Sprague-Dawley rat at 10 mg/kg, po measured for 0.083 to 24 hrs by LC-MS/MS analysis; type: ADME, organism-based; conditions: in vivo
A549 [12] = test: Induction of cell cycle arrest in human A549 cells assessed as increase in accumulation at G1 phase incubated for 48 hrs by BrdU/PI staining based flow cytometric analysis; type: functional
In short: (§2)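 Subconfluent A549 cells exposed 48 h to 0.3–5.0 μM with DMSO vehicle control. Pulse-labelled with 10 μM BrdU for 30 min at 37 °C before harvest. Fixed in 70% ethanol, denatured in 2 M HCl, neutralised, then stained with fluorescein anti-BrdU antibody and propidium iodide. Analysed by flow cytometry with 488 nm excitation.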

A549 [13] = test: Induction of apoptosis in human A549 cells assessed as viable cells at 0.3 uM incubated for 48 hrs by annexin V-FITC/PI double staining based flow cytometric analysis (reference value: 98.2%); type: functional; conditions: A549, 48 h, read-out: Activity
A549 [14] = test: Induction of apoptosis in human A549 cells assessed as viable cells at 5.0 uM incubated for 48 hrs by annexin V-FITC/PI double staining based flow cytometric analysis (reference value: 98.2%); type: functional; conditions: A549, 48 h, read-out: Activity
A549 [15] = test: Induction of cell cycle arrest in human A549 cells assessed as accumulation at […] phase at 0.3 uM incubated for 48 hrs by BrdU/PI staining based flow cytometric analysis; type: functional; in short: as §2
[16] = Tmax in Sprague-Dawley rat at 2.5 mg/kg, iv measured for 0.083 to 24 hrs by LC-MS/MS analysis; type: ADME, organism-based; conditions: in vivo
[17] = target: Bromodomain-containing protein 2 (Homo sapiens) (UniProt P25440); test: Binding affinity to BRD2 bromodomain 2 (unknown origin) at 20 uM by Alpha screen assay relative to control
Chain of Bromodomain-containing protein 2 (Homo sapiens) (P25440 whole entry, looked up): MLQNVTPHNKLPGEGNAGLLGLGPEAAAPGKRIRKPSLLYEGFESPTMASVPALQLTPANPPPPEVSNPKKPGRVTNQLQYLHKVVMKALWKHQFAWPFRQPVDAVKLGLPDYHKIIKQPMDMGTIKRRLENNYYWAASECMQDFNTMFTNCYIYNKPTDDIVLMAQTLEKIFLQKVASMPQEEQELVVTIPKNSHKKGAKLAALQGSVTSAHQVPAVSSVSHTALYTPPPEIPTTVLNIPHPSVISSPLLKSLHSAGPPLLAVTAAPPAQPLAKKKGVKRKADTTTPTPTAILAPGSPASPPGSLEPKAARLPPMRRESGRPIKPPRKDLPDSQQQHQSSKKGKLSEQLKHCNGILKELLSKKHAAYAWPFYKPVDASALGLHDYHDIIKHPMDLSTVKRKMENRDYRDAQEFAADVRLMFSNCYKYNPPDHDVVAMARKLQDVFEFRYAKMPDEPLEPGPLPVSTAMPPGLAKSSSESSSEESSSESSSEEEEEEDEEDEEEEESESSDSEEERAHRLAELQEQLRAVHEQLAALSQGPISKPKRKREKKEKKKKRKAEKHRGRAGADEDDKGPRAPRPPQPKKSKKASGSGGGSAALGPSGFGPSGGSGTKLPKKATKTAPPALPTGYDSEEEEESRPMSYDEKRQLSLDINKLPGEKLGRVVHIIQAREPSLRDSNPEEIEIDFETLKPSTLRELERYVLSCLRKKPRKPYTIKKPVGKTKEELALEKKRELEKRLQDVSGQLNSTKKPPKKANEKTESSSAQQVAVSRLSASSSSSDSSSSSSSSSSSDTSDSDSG

[18] = AUC (0 to t) in Sprague-Dawley rat at 2.5 mg/kg, iv measured for 0.083 to 24 hrs by LC-MS/MS/MS analysis; type: ADME, organism-based; design: time upper 24 hr, dose 2.5 mg/kg, time lower 0.083 hr, route intravenous; conditions: in vivo
[19] = Apparent clearance in Sprague-Dawley rat at 2.5 mg/kg, iv measured for 0.083 to 24 hrs by LC-MS/MS analysis; type: ADME, organism-based; conditions: in vivo, read-out: CL(app) (converted)
A549 [20] = test: Induction of apoptosis in human A549 cells assessed as viable cells at 3.0 uM incubated for 48 hrs by annexin V-FITC/PI double staining based flow cytometric analysis (reference value: 98.2%); type: functional; conditions: A549, 48 h, read-out: Activity
A549 [21] = test: Induction of cell cycle arrest in human A549 cells assessed as increase in accumulation at M phase incubated for 48 hrs by BrdU/PI staining based flow cytometric analysis; type: functional; in short: as §2
A549 [22] = test: Inhibition of BET in human A549 cells assessed as downregulation of c-Myc protein expression level incubated for 48 hrs by western blot analysis; type: cell-based
In short: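 A549 cells seeded at 400000 per well, grown overnight in 10% FBS medium, then given serially diluted compound for 48 h. c-Myc in lysates detected with a mouse monoclonal antibody; GAPDH used as loading control.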

HepG2 = test: Antiproliferative activity against human HepG2 cells incubated for 48 hrs by MTT assay; type: functional, cell-based; conditions: HepG2, 48 h; in short: as §1
[23] = MRT (0 to t) in Sprague-Dawley rat at 10 mg/kg, po measured for 0.083 to 24 hrs by LC-MS/MS analysis; type: ADME, organism-based; conditions: in vivo
A549 [24] = test: Induction of apoptosis in human A549 cells assessed as late apoptotic cells at 1.0 uM incubated for 48 hrs by annexin V-FITC/PI double staining based flow cytometric analysis (reference value: 0.039%); type: functional
A549 [25] = test: Induction of apoptosis in human A549 cells assessed as necrotic cells at 3.0 uM incubated for 48 hrs by annexin V-FITC/PI double staining based flow cytometric analysis (reference value: 0%); type: functional
A549 [26] = test: Induction of apoptosis in human A549 cells assessed as early apoptotic cells at 3.0 uM incubated for 48 hrs by annexin V-FITC/PI double staining based flow cytometric analysis (reference value: 1.76%); type: functional
A549 [27] = test: Induction of apoptosis in human A549 cells assessed as late apoptotic cells at 3.0 uM incubated for 48 hrs by annexin V-FITC/PI double staining based flow cytometric analysis (reference value: 0.039%); type: functional

With `COc1ccc(Cl)cc1S(=O)(=O)Nc1ccc2[nH]c(=O)c3ccccc3c2c1` the Activity [1] was > 70%, the IC50 (PANC-1) was 6.7 µM and the Activity (A549 [2]) was 0.036%. The Activity [3] was > 70%, the half-life at 1 µM [4] was 4.17 h and the Activity [5] was > 70%. For the same compound, the Activity [6] was > 70%, the Activity (A549 [7]) was 27.7% and the IC50 [8] was 0.24 µM. For the same compound, the Cmax [9] was 96.9 ng/mL, the Activity (A549 [10]) was 0.02% and the Vdss [11] was 97.34 L/kg. For the same compound, the Activity (A549 [12]) was “Dose-dependent effect”, the viability at 0.3 µM (A549 [13]) was 69.6% and the viability at 5 µM (A549 [14]) was 19.7%. The Activity (A549 [15]) was 60.84%, the Tmax [16] was 4.98 min and the Activity [17] was > 70%. It also gave an AUC(0-t) [18] of 383 ng·h/mL, a clearance [19] of 85.8 mL/min/kg and a viability at 3 µM (A549 [20]) of 24.6%. The Activity (A549 [21]) was “Dose-dependent effect”, the inhibition (A549 [22]) was “Dose-dependent effect” and the IC50 (HepG2) was 4.83 µM. The MRT last [23] was 7.52 h, the Activity (A549 [24]) was 6.13% and the Activity (A549 [25]) was 0%. For the same compound, the Activity (A549 [26]) was 68.3% and the Activity (A549 [27]) was 7.11%.
